# Source: PubChem BioAssay (several laboratories)
# Shown are actives, neighbours in structure and some others; about 1.9% of the full set was active somewhere.
# VIM-2 inh = VIM-2 metallo-beta-lactamase inhibitors, primary screen, biochemical, epi-absorbance readout, Pseudomonas aeruginosa enzyme. purified VIM-2, nitrocefin hydrolysis, epi-absorbance fluorescence. inhibition, % at 5.6 µM. 0.89% of 290,000 active. AID 1527, 2009;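 active = inhibition above the mean of all tested compounds plus 3 SD, cutoff set per screening run, cut at about 7.5% in these data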;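 note: red hydrolysis product quenches plate fluorescence so inhibitors raise well fluorescence; 0% = enzyme with DMSO and 100% = DMSO without enzyme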
# NadD inh = inhibitors of S. aureus NadD, primary screen, biochemical, colorimetric, uHTS; Nicotinate-nucleotide adenylyltransferase NadD (Staphylococcus aureus N315); purified NadD enzyme, colorimetric absorbance read-out; inhibition, % at 20 µM; 0.78% of 360,000 active; AID 602399, 2012; in the data active = inhibition above about 26%
# IMP-1 inhibitor = IMP-1 metallo-beta-lactamase inhibitors, primary screen, biochemical, epi-absorbance readout, Pseudomonas aeruginosa enzyme; 0.45% of 290,000 active; purified IMP-1, nitrocefin hydrolysis, epi-absorbance fluorescence; AID 1556, 2009; metallo-beta-lactamase IMP-1 (Pseudomonas aeruginosa); inhibition, % at 5.6 µM;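 active = inhibition above the mean plus 3 SD of all compounds in the same screening run, cut at about 4.5% in these data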;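 note: 0% = IMP-1 with DMSO and 100% = DMSO wells lacking enzyme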
#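 Assay system: purified IMP-1; Quantity: IMP-1 0.2 nM before substrate addition; Medium: HEPES buffer pH 7.1 with ZnSO4 and Brij 35; Incubation: 15 min enzyme–compound preincubation, then 25 min nitrocefin reaction, 25 °C; Signal: fluorescence quenching readout, ex 480/em 530 nm; Controls: DMSO with and without IMP-1; Repeats: singlicate testing.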
# HCV core dimer = inhibitors of HCV core protein dimerization, primary screen, biochemical, TR-FRET, high-throughput. AID 1899, 2009. TR-FRET GST/Flag-core106 dimerization, 1536-well. inhibition, % at 5 µM. 0.33% of 300,000 active;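 active = inhibition above the mean of all tested compounds plus 3 SD, set per screening campaign, cut at about 45% in these data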
#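 System: GST-tagged and Flag-tagged HCV core protein residues 1-106 / Input: core106 proteins, GST 13.5 nM and Flag 17 nM / Buffer or medium: KF-containing HEPES buffer, pH 7.45, DTT, CHAPS, BSA / Probe or stimulus: Eu-anti-GST and XL665-anti-Flag labelled anti-tag antibodies / Schedule: 4 h, 22.5 °C incubation / Technique: TR-FRET 671 and 617 nm emission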
# Starred values were filed as active, the others as inactive; . = no result shown.
SMILES,VIM-2 inh,NadD inh,IMP-1 inhibitor,HCV core dimer
CC(Oc1ccc2c(-c3ccccc3)cc(=O)oc2c1)C(=O)NCCCN1CCOCC1 (stereo not drawn),0,-8,-1,-13
O=C(CSc1cccc[n+]1[O-])Nc1cc([N+](=O)[O-])ccc1Cl,-2,-9,-1,0
Cc1cc(C(F)(F)F)c2c(=O)[nH]c(=O)n(Cc3ccccc3)c2n1,3,5,7.3*,1
Cc1ccc2c(c1)N(C(=O)CCC(=O)NCCCN1CCC(Cc3ccccc3)CC1)CCO2,-5,-5,-2,-4
COC(=O)c1ccc(NS(=O)(=O)c2ccccc2)o1,-2,-1,4.9*,-4
Cc1cc(C)cc(Nc2cc(C)nc3nc(C)nn23)c1,22*,4,-2,2
COc1ccc(OCC(=O)Nc2nnc(S(=O)(=O)N3CCCCCC3)s2)cc1,-2,11,-1,28
Cc1cc(C)n2nc(CC#N)c(C#N)c2n1,-1,0,-2,-21
O=C(O)c1cc(O)c2c(c1)[C@H]([C@H]1c3cc(C(=O)O)cc(O)c3C(=O)c3c(O[C@@H]4O[C@H](CO)[C@@H](O)[C@H](O)[C@H]4O)cccc31)c1cccc(OC3O[C@H](CO)[C@@H](O)[C@H](O)[C@H]3O)c1C2=O (stereo partly drawn),.,68*,.,38
COc1ccc2c3c(cccc13)C(=O)N(O)C2=O,9.0*,3,-3,15
Cc1ccc2c(CSc3nnc(N)s3)cc(=O)oc2c1,-2,6,-3,19
CCOc1cc(N2CCOCC2)c(OCC)cc1NC(=O)c1ccc(C)cc1,-3,-5,-3,-1
COc1ccccc1OCC(=O)OC/C(O)=C(\C#N)c1nc2ccccc2[nH]1,11*,6,1,20
CC(=O)c1ccc2c(c1)C1C=CCC1C(c1cc3c(cc1Br)OCO3)N2 (stereo not drawn),.,20,.,6
Cc1ccn(CCC(=O)Nc2ccc(-c3ccno3)cc2)n1,-1,2,-1,10
CNC(=S)N1N=C(c2ccc(C)cc2)CC1c1ccc(N(C)C)cc1 (stereo not drawn),-2,-11,-2,8
O=C(CSc1cccc[n+]1[O-])Nc1cc2c(cc1Cl)C(=O)c1ccccc1C2=O,-1,34*,-1,40
O=C(NCc1cccnc1)c1cc(C2CCCCN2S(=O)(=O)c2ccc(F)cc2F)on1 (stereo not drawn),.,1,.,.
CCN(CC)CCNC(=O)c1cn(CC)c2cc(N3CCN(C(=O)c4ccco4)CC3)c(F)cc2c1=O,4,1,-4,0
Cc1ccc(-c2csc(NC(=O)c3ccc(S(=O)(=O)N4CCc5ccccc54)cc3)n2)cc1,1,20,1,67*
CCCc1nc2sc3c(SCC(=O)NCc4ccco4)ncnc3c2c2c1CCC2,1,34*,15*,40
Cc1ccc(/C(O)=C2/C(=O)C(=O)N(Cc3cccnc3)C2c2ccccn2)cc1 (stereo not drawn),3,-3,-3,-2
CC(=O)[C@H]1[C@@H]2C(=O)N(c3cccc(Cl)c3)C(=O)[C@@H]2[C@H]2c3ccccc3C=CN21,0,10,0,58*
Cc1noc(C)c1COc1ccccc1C(=O)NC1CCC(C)CC1 (stereo not drawn),-2,-3,-3,-2
O=C(CSc1c(Cl)cccc1Cl)NC1CCCc2ccccc21 (stereo not drawn),1,-2,8.0*,14
SMILES,VIM-2 inh,NadD inh,IMP-1 inhibitor,HCV core dimer
O=C(CSc1ccccc1Cl)NC1CCCc2ccccc21 (stereo not drawn),-3,-5,0,7
CC(C)N=c1scc(-c2cccs2)n1/N=C/c1ccc(O)c(O)c1O,0,31*,-2,24
Cc1cccc(C)c1NC(=O)CNC(=O)c1ccc(N2CCCC2)c([N+](=O)[O-])c1,.,-2,.,.
CC(C)(C)OC(=O)N1CCC[C@H]1C(=O)OCC(=O)Nc1cc(S(C)(=O)=O)ccc1Cl,.,-3,.,.
CCOC(=O)CNS(=O)(=O)c1cc(-c2nn(C)c(=O)c3ccccc23)ccc1C,3,-1,-4,15
N#Cc1c(N2CCCC(O)C2)nc(N)c2c(N)nc3c(c12)CC(=O)N3C12CC3CC(CC(C3)C1)C2 (stereo not drawn),-2,57*,-2,52*
Cc1ccc2cc(CN(CCCN(C)C)C(=O)NCc3ccccc3)c(=O)[nH]c2c1C,7.8*,-10,-1,-5
COc1ccc(NS(=O)(=O)c2ccc3c(c2)[C@H]2C=CC[C@H]2[C@@H](c2ccc(C(=O)O)cc2)N3)cc1,2,30*,22*,23
Cc1cc(C)n(-c2ccc(C(=O)OC(C)C(=O)Nc3ccc(C(N)=O)cc3)cc2)n1 (stereo not drawn),.,1,.,.
Cc1n[nH]c(=S)n1/N=C/c1ccc(-c2ccccc2[N+](=O)[O-])o1,1,8,-3,-6
O=C(/C=C/c1ccccc1)NCCc1c[nH]c2ccccc12,.,-4,.,9
CCCNC(=O)c1ccc(N2CCC3(CC2)CC(c2ccccc2)=NO3)c(NC(=O)Cc2ccc(F)cc2)c1,-1,6,9.9*,22
O=[N+]([O-])c1ccccc1/C=C/C=N/n1c(-c2ccc(Cl)cc2)n[nH]c1=S,-4,21,-4,83*
N=C1/C(=C\c2ccc(-c3cc(Cl)cc(Cl)c3)o2)C(=O)N=C2SC=C(c3ccccc3)N12,-2,5,-1,49*
N#C[C@@H]1[C@@H]2C(=O)N(c3ccc4c(c3)OCCO4)C(=O)[C@@H]2C2c3ccccc3C=CN21 (stereo partly drawn),2,.,4,52*
c1ccc(-n2nnnc2Oc2ccc(-n3ccnc3)cc2)cc1,11*,1,-4,5
O=C(CCN1C(=O)COc2ccccc21)NCc1ccco1,-1,3,1,-2
O=C1N=C(N2CCN(c3ccccc3)CC2)S/C1=C\c1cn[nH]c1-c1ccccc1,0,48*,-3,10
O=C(CP(=O)(c1ccccc1)c1ccccc1)N/N=C/c1cc(Br)cc(Br)c1O,-3,44*,-4,1
COc1ccccc1NC(=O)C1Cc2ccccc2CN1C(=O)c1ccco1 (stereo not drawn),-2,-3,-3,21
NNC(=O)c1nc[nH]c1C(=O)Nc1ccccc1,-3,4,-6,-16
Cc1ccc(C)c(OCC(=O)Nc2ccc(N3CCOCC3)cc2)c1,4,-6,-3,4
O=C(COC(=O)c1ccc(F)cc1F)Nc1ccc(S(=O)(=O)N2CCOCC2)cc1,.,3,.,.
Cc1c(C)c2cc(Cl)c(O)c(CN3CCN(C)CC3)c2oc1=O,4,-1,6.2*,-8
O=C(Cn1ccc(NC(=O)OCc2ccccc2)nc1=O)NCc1ccc2[nH]ccc2c1,.,5,.,.
COc1cccc(C2Nc3ccccc3NC3=C2C(=O)CC(C)(C)C3)c1 (stereo not drawn),-1,-1,-2,1
